The text below walks through data of ChEMBL document CHEMBL3797198, “Discovery of pyrazinone based compounds that potently inhibit the drug-resistant enzyme variant R155K of the hepatitis C virus NS3 protease” (Bioorg Med Chem, 2016).

The nature of data set [1]: Inhibition of wild-type full-length HCV genotype 1a NS3 protease using Ac-DED(Edans)EEAbu-psi-[COO]ASK(Dabcyl)-NH2 as substrate by FRET assay. Details: species or system Hepatitis C virus subtype 1a. In a few lines:
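Full-length HCV NS3 (protease-helicase/NTPase), genotype 1a wild type, FRET protease assay. 1 nM enzyme preincubated 10 min at 30 °C in 50 mM HEPES pH 7.5 with 10 mM DTT. Inhibition taken from measured initial velocities, corrected for each compound's auto-fluorescence. That correction used the ratio of fluorescence with and without compound, measured at every tested concentration.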

Another data set concerns Hepatitis C virus. In words: Antiviral activity against HCV infected in human HuH7 cells by cell based replicon assay. The class given is functional, organism-based, Hepacivirus hominis. Conditions: Huh-7. In a few lines: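 HCV replicon cell assay; EC50 given as the mean of two experiments.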
(In general: A replicon is a self-replicating genome or part of one, used to study replication in cells.)

Data set [2] can be described thus: Cytotoxicity against human HuH7 cells. The class given is cell-based, Huh-7.

Usually Ki stands for a measure of affinity in units of concentration, obtained from inhibition or displacement. What is called EC50 is the midpoint of the concentration-response curve. Lower therefore signals an effect from little substance. What is called CC50 is the concentration that lowers cell viability or growth by half. A higher CC50 goes with lower toxicity to the cells.

On to `C=Cc1ccc(C(=O)NS(=O)(=O)c2ccc(C(F)(F)F)cc2)c(NC(=O)Cn2c(CCC3CCCCC3)c(Cl)nc(NC(=O)NC(C)(C)C)c2=O)c1`, for which the Ki in data set [1] was 120 nM.
The same measure, in the same setting: the same measure for `CC(C)(C)NC(=O)Nc1nc(Cl)c(CCc2ccccc2)n(CC(=O)Nc2ccccc2S(=O)(=O)NC(=O)c2ccc(C(F)(F)F)cc2)c1=O`: 170 nM; for `CC(C)(C)NC(=O)Nc1nc(Cl)c(CCC2CCCCC2)n(CC(=O)NC2(C(=O)NS(=O)(=O)c3ccc(C(F)(F)F)cc3)CC(OCc3ccccc3)C2)c1=O` (centres undefined): 70 nM.
For `CC(C)(C)NC(=O)Nc1nc(Cl)c(CCC2CCCCC2)n(CC(=O)Nc2cc(C(=O)NS(=O)(=O)c3ccc(C(F)(F)F)cc3)cc(C(F)(F)F)c2)c1=O`, the affinity in data set [1], expressed as Ki, was 100 nM.
Regarding `CC(C)(C)NC(=O)Nc1nc(Cl)c(CCC2CCCCC2)n(CC(=O)Nc2ccccc2C(=O)O)c1=O`, in data set [1], the Ki was found to be 120 nM. In the data set on Hepatitis C virus, this compound registered a 50% effective concentration (EC50) of 49000 nM. The compound also gave a CC50 in data set [2] above 100000 nM.
In turn, `CC(C)(C)NC(=O)Nc1nc(Cl)c(CCC2CCCCC2)n(CC(=O)Nc2cccc(C(=O)NS(=O)(=O)c3ccc(C(F)(F)F)cc3)c2)c1=O` displayed a Ki in data set [1] of 170 nM.
Still for that read-out and setting: the same measure for `CC(C)(C)NC(=O)Nc1nc(Cl)c(Cc2cccc3ccccc23)n(CC(=O)Nc2ccc(S(=O)(=O)NC(=O)c3ccc(C(F)(F)F)cc3)cc2)c1=O`: 170 nM.
In data set [1], `CC(C)(C)NC(=O)Nc1nc(Cl)c(Cc2cccc3ccccc23)n(CC(=O)Nc2ccccc2S(=O)(=O)NC(=O)c2ccc(C(F)(F)F)cc2)c1=O` had an inhibition constant (Ki) of 180 nM.
On the same count and under the same terms, the same measure for `CC(C)(C)NC(=O)Nc1nc(Cl)c(CCC2CCCCC2)n(CC(=O)Nc2cc(-c3cncnc3)ccc2C(=O)NS(=O)(=O)c2ccc(C(F)(F)F)cc2)c1=O`: 120 nM; for `CC(C)(C)NC(=O)Nc1nc(Cl)c(CCC2CCCCC2)n(CC(=O)Nc2cc(Br)ccc2C(=O)NS(=O)(=O)c2ccc(C(F)(F)F)cc2)c1=O`: 150 nM.
The same measure, in the same setting: to `CC(C)(C)NC(=O)Nc1nc(Cl)c(Cc2ccccc2)n(CC(=O)NC2(C(=O)NS(=O)(=O)c3ccc(C(F)(F)F)cc3)CC(OCc3ccccc3)C2)c1=O` (centres undefined) belongs 150 nM; to `Cc1ccc(S(=O)(=O)NC(=O)c2ccccc2NC(=O)Cn2c(CCC3CCCCC3)c(Cl)nc(NC(=O)NC(C)(C)C)c2=O)cc1`, 120 nM.
For `CC(C)(C)NC(=O)Nc1nc(Cl)c(CCC2CCCCC2)n(CC(=O)Nc2ccccc2C(=O)NS(=O)(=O)c2cccc(C(F)(F)F)c2)c1=O`, in data set [1], the inhibitory constant (Ki) came to 230 nM.
Same read-out and setting: the same measure for `CC(C)(C)NC(=O)Nc1nc(Cl)c(CCC2CCCCC2)n(CC(=O)Nc2ccc(CC(=O)NS(=O)(=O)c3ccc(C(F)(F)F)cc3)cc2)c1=O`: 140 nM; for `CC(C)(C)NC(=O)Nc1nc(Cl)c(CCC2CCCCC2)n(CC(=O)Nc2ccccc2C(=O)NS(=O)(=O)c2ccccc2C(F)(F)F)c1=O`: 130 nM.
Still for that read-out and setting: the same measure for `CC(C)(C)NC(=O)Nc1nc(Cl)c(Cc2cccc3ccccc23)n(CC(=O)Nc2cccc(S(=O)(=O)NC(=O)c3ccc(C(F)(F)F)cc3)c2)c1=O`: 190 nM.
As to `CC(C)(C)NC(=O)Nc1nc(Cl)c(CCC2CCCCC2)n(CC(=O)Nc2cc(F)ccc2C(=O)NS(=O)(=O)c2ccc(C(F)(F)F)cc2)c1=O`, in data set [1], the Ki amounted to 110 nM. Besides, the response in the data set with Hepatitis C virus was half-maximal at 7300 nM (EC50). In addition, half-maximal cytotoxicity in data set [2] (CC50) was put at 38000 nM.
With `CC(C)(C)NC(=O)Nc1nc(Cl)c(Cc2ccccc2)n(CC(=O)O)c1=O`, in data set [1], the Ki is above 10000 nM.
Same read-out and setting: the same measure for `CC(C)(C)NC(=O)Nc1nc(Cl)c(CCC2CCCCC2)n(CC(=O)Nc2ccc(C(=O)NS(=O)(=O)c3ccc(C(F)(F)F)cc3)cc2)c1=O`: 260 nM.
Still for that read-out and setting: the same measure for `CC(C)(C)NC(=O)Nc1ncc(Cc2ccccc2)n(CC(=O)NC2(C(=O)NS(=O)(=O)c3ccc(C(F)(F)F)cc3)CC(O)C2)c1=O` (centres undefined): 450 nM.
Same read-out and setting: the same measure for `CN(C(=O)c1ccccc1NC(=O)Cn1c(CCC2CCCCC2)c(Cl)nc(NC(=O)NC(C)(C)C)c1=O)S(=O)(=O)c1ccc(C(F)(F)F)cc1`: 260 nM.
As to `COC(=O)c1ccccc1NC(=O)Cn1c(CCC2CCCCC2)c(Cl)nc(NC(=O)NC(C)(C)C)c1=O`, the Ki in data set [1] is 120 nM. Moreover, in the data set on Hepatitis C virus, the EC50 worked out at 22000 nM. The same compound returned a CC50 in data set [2] above 100000 nM.
The like results for `CCCC(NC(=O)[C@@H]1[C@H]2CCC[C@H]2CN1C(=O)[C@@H](NC(=O)[C@@H](NC(=O)c1cnccn1)C1CCCCC1)C(C)(C)C)C(=O)C(=O)NC1CC1` (some centres undefined) were, in that order, 15 nM, 650 nM and above 1000 nM.
As for `CC[C@H](C)[C@H](NC(=O)[C@H](CC(C)C)NC(=O)C(CC(C(=O)O)C(=O)O)NC(=O)[C@H](CC(=O)O)NC(C)=O)C(=O)N[C@@H](CC1CCCCC1)C(=O)N[C@@H](CS)C(=O)O` (single isomer, unassigned), in data set [1], the affinity corresponds to a Ki of 91 nM.
Compound `CC(C)(C)OC(=O)N[C@H]1CCCCC/C=C\[C@@H]2C[C@@]2(C(=O)NS(=O)(=O)C2CC2)NC(=O)[C@@H]2C[C@@H](OC(=O)N3Cc4cccc(F)c4C3)CN2C1=O` [DANOPREVIR] returned an EC50 in the data set on Hepatitis C virus of 11 nM. The compound further displayed a CC50 in data set [2] above 1000 nM.
